Laboratory results published in ChEMBL document CHEMBL1141291, “Bioactive constituents of the roots of Polyalthia cerasoides” (J Nat Prod, 2007).
Converted amounts (≈) assume the structure as drawn. The source made the active and inactive calls. The rule behind the calls is not given here.

Columns and labels:
[1] = test system: Mycobacterium tuberculosis; assay: Antituberculosis activity against Mycobacterium tuberculosis H37Ra by microplate alamar blue assay; assay type: functional
Plasmodium falciparum = assay: Antimalarial activity against multidrug-resistant Plasmodium falciparum K1 in [3H]hypoxanthine incorporation microculture radioisotope assay; assay type: functional, organism-based
Outline: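 P. falciparum K1 maintained in culture by the Trager and Jensen method. Growth was measured in vitro by [3H]-hypoxanthine uptake in a microculture radioisotope format (Desjardins method). IC50 is the concentration giving 50% reduction in parasite growth. Artemisinin was the standard.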

KB = assay: Cytotoxicity against human KB cells; assay type: functional, cell-based
Outline: (§1)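 Tested on human epidermoid carcinoma (KB), breast cancer (BC1) and small cell lung cancer (NCI-H187) cell lines. Growth was read by a colorimetric method following Skehan and co-workers. Ellipticine was run as the reference substance.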

[2] = Cytotoxicity against human BC1 cells; assay type: functional, cell-based; outline: as §1
NCI-H187 = assay: Cytotoxicity against human NCI-H187 cells; assay type: functional, cell-based; outline: as §1

**Q.** Which MIC [1] does the source give for `NC[C@H]1O[C@H](O[C@H]2[C@H](O)[C@@H](O[C@H]3O[C@H](CO)[C@@H](O)[C@H](N)[C@H]3O)[C@H](N)C[C@@H]2N)[C@H](O)[C@@H](O)[C@@H]1O.O=S(=O)(O)O` [KANAMYCIN SULFATE] here?
**A.** 2.5 µg/mL

**Q.** Which IC50 (Plasmodium falciparum) does the source give for `C[C@@H]1CC[C@H]2[C@@H](C)C(=O)O[C@@H]3O[C@@]4(C)CC[C@@H]1[C@]32OO4` [ARTEMISININ] here?
**A.** 0.001 µg/mL (≈ 0.00354 µM)

**Q.** With `COc1ccc2c(c1)c(-c1c3c4c(cc5c(c4c4ccc(OC)cc14)OCO5)CCN3)c1c3c(cc4c(c32)OCO4)CCN1` [BIDEBILINE E] as the compound, how does the MIC [1] read?
**A.** 6.25 µg/mL (≈ 10.7 µM)

**Q.** And the IC50 (Plasmodium falciparum)?
**A.** 4.2 µg/mL (≈ 7.18 µM)

**Q.** With `CCCCC#CC#CC#CCCCCCCCC(=O)O` as the compound, how does the MIC [1] read?
**A.** 6.25 µg/mL (≈ 22.9 µM)

**Q.** And the IC50 (KB)?
**A.** > 5 µg/mL

**Q.** What about the IC50 (Plasmodium falciparum) of the same compound?
**A.** 5 µg/mL (≈ 18.4 µM)

**Q.** What about the IC50 [2] of the same compound?
**A.** 13 µg/mL (≈ 47.7 µM)

**Q.** What about the IC50 (NCI-H187) of the same compound?
**A.** > 5 µg/mL

**Q.** With `COc1ccc(C[C@H]2c3cc(OC)c(OC)cc3CCN2C)cc1O` [LAUDANIDINE] as the compound, how does the Activity [1] read?
**A.** inactive

**Q.** What about the IC50 (KB) of the same compound?
**A.** > 5 µg/mL

**Q.** What about the IC50 (Plasmodium falciparum) of the same compound?
**A.** 7 µg/mL (≈ 20.4 µM)

**Q.** And the IC50 [2]?
**A.** > 5 µg/mL

**Q.** And the IC50 (NCI-H187)?
**A.** > 5 µg/mL

**Q.** For `NNC(=O)c1ccncc1` [ISONIAZID], which MIC [1] is on record?
**A.** 0.05 µg/mL (≈ 0.365 µM)

**Q.** Which Activity [1] does the source give for `C=C1CC[C@@H]2O[C@]2(C)CC[C@@H]2[C@@H]1CC2(C)C` here?
**A.** inactive

**Q.** And the IC50 (KB)?
**A.** > 5 µg/mL

**Q.** What about the IC50 (Plasmodium falciparum) of the same compound?
**A.** 2.8 µg/mL (≈ 12.7 µM)

**Q.** What about the IC50 [2] of the same compound?
**A.** > 5 µg/mL

**Q.** What about the IC50 (NCI-H187) of the same compound?
**A.** 19.5 µg/mL (≈ 88.5 µM)

**Q.** Which IC50 (KB) does the source give for `Cc1c2ccncc2c(C)c2c1[nH]c1ccccc12` [ELLIPTECINE] here?
**A.** 0.36 µg/mL (≈ 1.46 µM)

**Q.** And the IC50 [2]?
**A.** 0.26 µg/mL (≈ 1.06 µM)

**Q.** What about the IC50 (NCI-H187) of the same compound?
**A.** 0.32 µg/mL (≈ 1.3 µM)

**Q.** With `COc1cc2c(cc1O)[C@H](Cc1ccc(OC)c(OC)c1)N(C)CC2` [CODAMINE] as the compound, how does the Activity [1] read?
**A.** inactive

**Q.** What about the IC50 (KB) of the same compound?
**A.** > 5 µg/mL

**Q.** And the IC50 (Plasmodium falciparum)?
**A.** 4.2 µg/mL (≈ 12.2 µM)

**Q.** What about the IC50 [2] of the same compound?
**A.** > 5 µg/mL

**Q.** What about the IC50 (NCI-H187) of the same compound?
**A.** > 5 µg/mL

**Q.** With `C/C1=C\CC/C(C)=C/CC(C)(C)/C=C/C1` [ALPHA-HUMULONE] as the compound, how does the MIC [1] read?
**A.** 6.25 µg/mL (≈ 30.6 µM)

**Q.** And the IC50 (KB)?
**A.** > 5 µg/mL

**Q.** And the Activity (Plasmodium falciparum)?
**A.** inactive

**Q.** And the IC50 [2]?
**A.** > 5 µg/mL

**Q.** And the IC50 (NCI-H187)?
**A.** > 5 µg/mL
